Screens (PubChem BioAssay)
RGS4 pot = RGS4 potentiators or activators, primary screen, cell-based, HEK293 M3R inducible RGS4, calcium flux. actives 0.92% (n = 310,000). B-score at 10 µM. carbachol calcium flux Fluo4; active compounds read low;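 active = B-score of the integrated calcium signal more than 4 SD below the library mean, with starting fluorescence not abnormally high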;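 note: negative B-score means reduced calcium response which marks RGS4 activation or potentiation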
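Assay system: Inducible-RGS4 HEK293 cells carrying M3 receptor | Schedule: Compound preincubation 20 min at room temperature before agonist | Signal: Kinetic calcium fluorescence imaging with Fluo4-AM dye, 2 µM | Read-out basis: B score from integrated fluorescence ratio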
RGS4 inh = RGS4 inhibitors, primary screen, cell-based, HEK293 M3R inducible RGS4, calcium flux. Fluo-4 calcium flux; active compounds read high; triggered by carbachol at its EC20. B-score at 10 µM. actives 0.45% (n = 310,000). AID 463165, 2010;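 active = B-score, a plate-corrected calcium signal, over three deviations above library mean, with baseline fluorescence within five deviations of library mean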;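 note: RGS4 expression induced by doxycycline in cells with stable M3 receptor; B-score is computed from the integrated fluorescence ratio over baseline after carbachol; higher B-score means a larger calcium signal and so more RGS4 inhibition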
Target sequence (P49798 whole entry, looked up): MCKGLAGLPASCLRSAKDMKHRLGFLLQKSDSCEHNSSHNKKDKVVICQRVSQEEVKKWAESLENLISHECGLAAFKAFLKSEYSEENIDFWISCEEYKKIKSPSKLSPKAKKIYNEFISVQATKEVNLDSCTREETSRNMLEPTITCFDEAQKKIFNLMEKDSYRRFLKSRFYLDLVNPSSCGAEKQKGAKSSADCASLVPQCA
MrgX1 allo act = positive allosteric modulators of MrgX1, primary screen, HEK293 cells, Fluo-4 calcium flux; Mas-related G-protein coupled receptor member X1 (Homo sapiens), Q96LB2; FDSS; active compounds read high; B-score at 10 µM; actives 0.63% (n = 310,000);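 active = plate-corrected calcium response at least 3 library SD above typical, normal starting fluorescence, not activating the receptor alone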;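 note: compound read alongside a low EC10 to EC30 dose of BAM8-22 agonist; peak minus trough fluorescence over baseline measured at the second addition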
Target sequence (Q96LB2 whole entry, looked up): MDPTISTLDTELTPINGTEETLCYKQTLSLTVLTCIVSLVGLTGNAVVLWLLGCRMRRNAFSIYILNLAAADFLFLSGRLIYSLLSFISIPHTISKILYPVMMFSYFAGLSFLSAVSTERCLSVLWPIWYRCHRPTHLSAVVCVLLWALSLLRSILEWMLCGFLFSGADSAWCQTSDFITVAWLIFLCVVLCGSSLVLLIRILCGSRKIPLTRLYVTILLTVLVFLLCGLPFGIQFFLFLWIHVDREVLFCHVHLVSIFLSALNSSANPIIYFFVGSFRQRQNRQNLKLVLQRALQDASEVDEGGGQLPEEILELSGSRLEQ
MrgX1 antagonist = antagonists of human MrgX1 receptor, primary screen, HEK293 cells, Fluo-4 calcium flux. Mas-related G-protein coupled receptor member X1 (Homo sapiens), Q96LB2. BAM8-22 antagonism; active compounds read low. B-score at 10 µM. actives 1.3% (n = 310,000);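 active = calcium-response B-score plate-corrected more than 3 library SD below zero, starting fluorescence within 5 deviations, no agonist response on first addition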;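 note: peak minus trough fluorescence over baseline after final BAM8-22 challenge near maximal dose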
MrgX1 ag = agonists of human MrgX1 receptor, primary screen, HEK293 cells, Fluo-4 calcium flux | Mas-related G-protein coupled receptor member X1 (Homo sapiens), Q96LB2 | Fluo-4 calcium fluorescence, agonist mode; active compounds read high | B-score at 10 µM | actives 0.44% (n = 310,000);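 active = calcium response B-score plate-corrected fluorescence ratio at least 3 library SD, with starting fluorescence B-score inside 5 SD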
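Test system: HEK293 cells stably expressing human MrgX1 receptor; amount: 15,000 cells per well; doses: compound delivered in addition one of three; times: overnight plating before 1 h dye loading; detection: Fluo-4 NW calcium-flux fluorescence, kinetic read; read-out basis: B-scored fluorescence response ratio; controls: positive and negative controls per plate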
MrgX1 allo conf = MrgX1 positive allosteric modulators, duplicate retest, confirmation, HEK293 cells, Fluo-4 calcium flux | shares compounds with MrgX1 allo act | activation (ratio percentage), % at 10 µM | Fluo-4 calcium fluorescence, FDSS | AID 602413, 2012 | actives 13% (n = 1,200);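 active = ratio at least 3 SD above the weak peptide control, stable starting fluorescence, no direct agonism earlier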;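 note: compound followed by low BAM8-22 agonist challenge near EC20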
HEK293 Ca flux = nonspecific calcium signal in parental HEK293, confirmation, counter-screen for MrgX1 antagonist project, parental HEK293 cells, Fluo-4 calcium flux; shares compounds with MrgX1 antagonist; fluorescence ratio F(max-min)/F0 at 10 µM; Fluo-4 calcium fluorescence, FDSS; actives 2% (n = 4,000);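 active = duplicate-averaged calcium fluorescence ratio at least three times the standard deviation of buffer wells, a nonspecific response in parental cells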
HEK293 Ca counter = calcium response in parental HEK293 cells, primary screen, counter-screen for MrgX1 allosteric activator project, cell-based, Fluo-4 calcium flux, duplicate | shares compounds with MrgX1 antagonist | Fluo-4 fluorescence ratio; active compounds read high | fluorescence ratio F(max-min)/F0 at 10 µM | actives 0.4% (n = 4,000) | AID 624114, 2012;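 active = calcium fluorescence ratio, averaged over duplicates, at least 3 SD of the buffer-well ratio, meaning a nonspecific response in receptor-free cells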;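 note: untransfected parental HEK293 lacking MrgX1 used as counterscreen for MrgX1 allosteric activators; fluorescence change taken during the second addition on a kinetic imager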
HEK293 Ca cntr2 = calcium response in parental HEK293 cells, primary screen, counter-screen for MrgX1 agonist project, cell-based, Fluo-4 calcium flux, duplicate, agonist mode. shares compounds with MrgX1 antagonist. Fluo-4 calcium fluorescence (FDSS); active compounds read high. fluorescence ratio F(max-min)/F0 at 10 µM. actives 8.7% (n = 4,000). AID 624115, 2012;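 active = calcium fluorescence ratio at least three times the spread of buffer wells, meaning a non-specific response in parental cells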
Large screens that a line does not name were inactive (follow-up assays come after a bar, where shown). A selection: hits, their analogues and other compounds. The true share with any hit is near 3.5%.

O=C(Nc1ccc(S(=O)(=O)N2CCCC2)cc1)C1CCCN1C(=O)c1cccs1 (stereo unspecified)	none
CC1(C)CC2CC(C)(CN2CC(O)c2ccccc2)C1 (stereo unspecified)	none
C/[N+]([O-])=C\c1coc2ccccc2c1=O	none
COC(=O)c1ccccc1NC(=O)Cn1cc2c(n1)CCC(C)C2 (stereo unspecified)	MrgX1 allo act 23 | MrgX1 allo conf inactive | HEK293 Ca flux inactive | HEK293 Ca counter inactive | HEK293 Ca cntr2 inactive
O=C(CCN1C(=O)C2C3CCC(C3)C2C1=O)Nc1cccc(Cl)c1 (stereo unspecified)	none
Cc1cccc(C(=O)NNC(=O)C2CCN(C(=O)OC(C)(C)C)CC2)c1	none
CN1CCN(c2ncnc3scc(-c4ccccc4Cl)c23)CC1	none
O=C(Nc1ccc2c(c1)OCO2)Nc1ccc2c(c1)OCO2	none
CC1CCCCC1Nc1nc2ccc(Cl)cc2n2cnnc12 (stereo unspecified)	MrgX1 allo act 9.19 | MrgX1 allo conf inactive | HEK293 Ca flux inactive | HEK293 Ca counter inactive | HEK293 Ca cntr2 inactive
COc1ccc(CCNC(=O)C2Cc3ccccc3C(=O)O2)cc1 (stereo unspecified)	MrgX1 allo act 14 | MrgX1 allo conf inactive | HEK293 Ca flux inactive | HEK293 Ca counter inactive | HEK293 Ca cntr2 inactive
N#C/C(=C\N1CCN(Cc2ccc3c(c2)OCO3)CC1)c1nc2ccccc2s1	none
COc1ccc(C2=C(Nc3ccc(C)cc3)c3ccccc3C2=O)cc1	MrgX1 allo act 11 | MrgX1 allo conf inactive | HEK293 Ca flux inactive | HEK293 Ca counter inactive | HEK293 Ca cntr2 inactive
Cc1cccc(OCC(=O)Nc2cc(S(=O)(=O)N3CCCCC3)ccc2N2CCN(C)CC2)c1	MrgX1 allo act 16 | MrgX1 allo conf inactive | HEK293 Ca flux inactive | HEK293 Ca counter inactive | HEK293 Ca cntr2 inactive
Cc1c(C)n(CC(O)CN2C(=O)c3ccccc3S2(=O)=O)c2ccccc12 (stereo unspecified)	MrgX1 allo act 10 | MrgX1 allo conf inactive | HEK293 Ca flux inactive | HEK293 Ca counter inactive | HEK293 Ca cntr2 inactive
COc1ccc(C(C)=O)cc1Cn1cnc2c(cnn2C)c1=O	MrgX1 allo act 11 | MrgX1 allo conf inactive | HEK293 Ca flux inactive | HEK293 Ca counter inactive | HEK293 Ca cntr2 inactive
COC(=O)c1c(NC(=O)c2ccco2)sc(C(=O)Nc2ccc(F)cc2)c1C	none
CCCCCCC1CC(CSC(=N)N)OC1=O (stereo unspecified)	MrgX1 allo act 6.5 | MrgX1 allo conf inactive | HEK293 Ca flux inactive | HEK293 Ca counter inactive | HEK293 Ca cntr2 inactive
Cc1cccc(N2CCN(C(=O)c3ccc(CS(=O)Cc4ccc(Cl)cc4)o3)CC2)c1C (stereo unspecified)	none
COC(=O)NNC(=O)c1ccc(Cl)cc1Cl	none
CCc1ccc(NC(=O)C2CCN(S(=O)(=O)c3ccc4c(c3)CC(C)N4C(C)=O)CC2)cc1 (stereo unspecified)	none
CCc1ccc(Oc2cc(Cl)nc(N)n2)cc1	MrgX1 allo act 11.6 | MrgX1 allo conf inactive | HEK293 Ca flux inactive | HEK293 Ca counter inactive | HEK293 Ca cntr2 inactive
O=C(CCc1nc(-c2ccccc2)c(-c2ccccc2)o1)OCc1ccc(Br)cc1	MrgX1 allo act 20 | MrgX1 allo conf inactive | HEK293 Ca flux inactive | HEK293 Ca counter inactive | HEK293 Ca cntr2 inactive
